Laboratory results published in ChEMBL document CHEMBL1132636, “Phthalein derivatives as a new tool for selectivity in thymidylate synthase inhibition” (J Med Chem, 1999).
In brackets after ≈: the same amount, converted by molar mass.

Test system: MT4
Assay: In vitro cytotoxicity against mock infected MT-4 cells.
Format: functional
Details: Homo sapiens
Method in brief: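 Uninfected MT-4 cells, 1 × 10⁴ per well in RPMI with 10% FCS, with serial compound dilutions from a DMSO stock. Incubated 4 days at 37 °C, run in parallel with the anti-HIV assay. Viable cells counted by MTT; reported as CC50.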

SMILES	CC50 [µM]
O=C1OC(c2ccc(O)c(Cl)c2)(c2ccc(O)c(Cl)c2)c2cccc3cccc1c23	46
Cc1ccc(C(C)C)c(O)c1C1(O)OC(=O)c2cccc3cccc1c23 (configuration not stated)	89
O=C1OC(c2ccc(O)cc2)(c2ccc(O)cc2)c2ccccc21 [PHENOLPHTHALEIN]	58
O=C1OC(c2ccc(O)cc2)(c2ccc(O)cc2)c2ccc([N+](=O)[O-])c3cccc1c23	41
O=C1OC(c2ccc(O)c(Cl)c2)(c2ccc(O)c(Cl)c2)c2cc3ccccc3cc21	120
O=C1OC(c2ccc(O)c(F)c2)(c2ccc(O)c(F)c2)c2cccc3cccc1c23	117
O=C1OC(c2ccc(O)cc2)(c2ccc(O)cc2)c2ccc(Cl)c3cccc1c23.O=C1OC(c2ccc(O)cc2)(c2ccc(O)cc2)c2cccc3c(Cl)ccc1c23	69
O=C1OC(c2ccc(O)c(Cl)c2)(c2ccc(O)c(Cl)c2)c2ccc(Br)c3cccc1c23.O=C1OC(c2ccc(O)c(Cl)c2)(c2ccc(O)c(Cl)c2)c2cccc3c(Br)ccc1c23	154
O=C1OC(c2ccc(O)cc2)(c2ccc(O)cc2)c2cccc3cccc1c23	41
O=C1OC(c2ccc(O)c(Cl)c2)(c2ccc(O)c(Cl)c2)c2ccc(Cl)c3cccc1c23.O=C1OC(c2ccc(O)c(Cl)c2)(c2ccc(O)c(Cl)c2)c2cccc3c(Cl)ccc1c23	63

Test system: thymidylate synthase (Lactobacillus casei)
Details: not given

IF	SMILES
0.093	O=C1OC(c2ccc(O)c(Cl)c2)(c2ccc(O)c(Cl)c2)c2cc3ccccc3cc21
0.36	O=C1OC(c2ccc(O)c(Cl)c2)(c2ccc(O)c(Cl)c2)c2ccc(Br)c3cccc1c23.O=C1OC(c2ccc(O)c(Cl)c2)(c2ccc(O)c(Cl)c2)c2cccc3c(Br)ccc1c23

Test system: Streptococcus
Assay: In vitro inhibition of Streptococcus growth.
Format: functional
Details: not given
Method in brief: (§1)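 Bacterial clinical isolates (S. aureus, group D Streptococcus) grown in nutrient broth pH 7.2, inoculum 10³ cells/tube, with serial dilutions of compound from a DMSO stock.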

SMILES	MIC [µM]
O=C1OC(c2ccc(O)c(Cl)c2)(c2ccc(O)c(Cl)c2)c2cccc3cccc1c23	1.8 (≈ 0.787 µg/mL)
Cc1ccc(C(C)C)c(O)c1C1(O)OC(=O)c2cccc3cccc1c23 (configuration not stated)	72 (≈ 25.1 µg/mL)
O=C1OC(c2ccc(O)cc2)(c2ccc(O)cc2)c2ccccc21 [PHENOLPHTHALEIN]	38 (≈ 12.1 µg/mL)
O=C1OC(c2ccc(O)cc2)(c2ccc(O)cc2)c2ccc([N+](=O)[O-])c3cccc1c23	> 41
O=C1OC(c2ccc(O)c(Cl)c2)(c2ccc(O)c(Cl)c2)c2cc3ccccc3cc21	3.1 (≈ 1.36 µg/mL)
O=C1OC(c2ccc(O)c(F)c2)(c2ccc(O)c(F)c2)c2cccc3cccc1c23	25 (≈ 10.1 µg/mL)
O=C1OC(c2ccc(O)c(Cl)c2)(c2ccc(O)c(Cl)c2)c2ccc(Cl)c3cccc1c23.O=C1OC(c2ccc(O)c(Cl)c2)(c2ccc(O)c(Cl)c2)c2cccc3c(Cl)ccc1c23	1.6

More lines, in order of falling MIC, values ahead:

MIC [µM]	SMILES
17 (≈ 6.26 µg/mL)	O=C1OC(c2ccc(O)cc2)(c2ccc(O)cc2)c2cccc3cccc1c23
8	O=C1OC(c2ccc(O)cc2)(c2ccc(O)cc2)c2ccc(Cl)c3cccc1c23.O=C1OC(c2ccc(O)cc2)(c2ccc(O)cc2)c2cccc3c(Cl)ccc1c23
3.1	O=C1OC(c2ccc(O)c(Cl)c2)(c2ccc(O)c(Cl)c2)c2ccc(Br)c3cccc1c23.O=C1OC(c2ccc(O)c(Cl)c2)(c2ccc(O)c(Cl)c2)c2cccc3c(Br)ccc1c23

Molecular target: T1, Thymidylate synthase (Lactobacillus casei) (UniProt P00469)
T1 sequence (whole entry): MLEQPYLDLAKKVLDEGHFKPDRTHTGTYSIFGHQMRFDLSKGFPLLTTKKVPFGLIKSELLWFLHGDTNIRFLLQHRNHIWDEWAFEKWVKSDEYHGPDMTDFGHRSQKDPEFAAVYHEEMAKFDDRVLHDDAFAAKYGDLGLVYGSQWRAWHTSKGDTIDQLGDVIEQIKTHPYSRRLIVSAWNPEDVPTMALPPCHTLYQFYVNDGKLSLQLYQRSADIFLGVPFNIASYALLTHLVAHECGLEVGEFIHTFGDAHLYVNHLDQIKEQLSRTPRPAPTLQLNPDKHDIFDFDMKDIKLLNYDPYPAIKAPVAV
Details: Lacticaseibacillus casei

IF	SMILES
0.444	O=C1OC(c2ccc(O)cc2)(c2ccc(O)cc2)c2ccccc21 [PHENOLPHTHALEIN]

Test system: Streptococcus
Assay: In vitro minimum concentration for germicidal effect on Streptococcus.
Format: functional
Details: not given

SMILES	MGC [µM]
O=C1OC(c2ccc(O)c(Cl)c2)(c2ccc(O)c(Cl)c2)c2cccc3cccc1c23	3.5
Cc1ccc(C(C)C)c(O)c1C1(O)OC(=O)c2cccc3cccc1c23 (configuration not stated)	>89
O=C1OC(c2ccc(O)cc2)(c2ccc(O)cc2)c2ccccc21 [PHENOLPHTHALEIN]	58
O=C1OC(c2ccc(O)c(Cl)c2)(c2ccc(O)c(Cl)c2)c2cc3ccccc3cc21	6.2
O=C1OC(c2ccc(O)c(F)c2)(c2ccc(O)c(F)c2)c2cccc3cccc1c23	25
O=C1OC(c2ccc(O)cc2)(c2ccc(O)cc2)c2ccc(Cl)c3cccc1c23.O=C1OC(c2ccc(O)cc2)(c2ccc(O)cc2)c2cccc3c(Cl)ccc1c23	8
O=C1OC(c2ccc(O)c(Cl)c2)(c2ccc(O)c(Cl)c2)c2ccc(Br)c3cccc1c23.O=C1OC(c2ccc(O)c(Cl)c2)(c2ccc(O)c(Cl)c2)c2cccc3c(Br)ccc1c23	3.1
O=C1OC(c2ccc(O)cc2)(c2ccc(O)cc2)c2cccc3cccc1c23	34
O=C1OC(c2ccc(O)c(Cl)c2)(c2ccc(O)c(Cl)c2)c2ccc(Cl)c3cccc1c23.O=C1OC(c2ccc(O)c(Cl)c2)(c2ccc(O)c(Cl)c2)c2cccc3c(Cl)ccc1c23	1.6

Test system: Staphylococcus aureus
Assay: In vitro inhibition of Staphylococcus aureus growth.
Format: functional
Details: not given
Method in brief: as §1

SMILES	MIC [µM]
O=C1OC(c2ccc(O)c(Cl)c2)(c2ccc(O)c(Cl)c2)c2cccc3cccc1c23	7 (≈ 3.06 µg/mL)
Cc1ccc(C(C)C)c(O)c1C1(O)OC(=O)c2cccc3cccc1c23 (configuration not stated)	> 89
O=C1OC(c2ccc(O)cc2)(c2ccc(O)cc2)c2ccccc21 [PHENOLPHTHALEIN]	> 58
O=C1OC(c2ccc(O)cc2)(c2ccc(O)cc2)c2ccc([N+](=O)[O-])c3cccc1c23	15 (≈ 6.2 µg/mL)
O=C1OC(c2ccc(O)c(Cl)c2)(c2ccc(O)c(Cl)c2)c2cc3ccccc3cc21	3.1 (≈ 1.36 µg/mL)
O=C1OC(c2ccc(O)c(F)c2)(c2ccc(O)c(F)c2)c2cccc3cccc1c23	25 (≈ 10.1 µg/mL)
O=C1OC(c2ccc(O)c(Cl)c2)(c2ccc(O)c(Cl)c2)c2ccc(Cl)c3cccc1c23.O=C1OC(c2ccc(O)c(Cl)c2)(c2ccc(O)c(Cl)c2)c2cccc3c(Cl)ccc1c23	3

Continued, values first:

MIC [µM]	SMILES
34 (≈ 12.5 µg/mL)	O=C1OC(c2ccc(O)cc2)(c2ccc(O)cc2)c2cccc3cccc1c23
8	O=C1OC(c2ccc(O)cc2)(c2ccc(O)cc2)c2ccc(Cl)c3cccc1c23.O=C1OC(c2ccc(O)cc2)(c2ccc(O)cc2)c2cccc3c(Cl)ccc1c23
3.1	O=C1OC(c2ccc(O)c(Cl)c2)(c2ccc(O)c(Cl)c2)c2ccc(Br)c3cccc1c23.O=C1OC(c2ccc(O)c(Cl)c2)(c2ccc(O)c(Cl)c2)c2cccc3c(Br)ccc1c23

Test system: Cryptococcus neoformans
Assay: In vitro inhibition of Cryptococcus neoformans growth.
Format: functional
Details: not given
Method in brief: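 Cr. neoformans in Sabouraud dextrose broth pH 5.7, 10³ blastospores or CFU/tube, serial compound dilutions, 37 °C, read after 5 days. MIC is the lowest concentration with no macroscopic growth. MGC is taken by subculturing negative tubes onto drug-free Sabouraud agar.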

SMILES	MIC [µM]
O=C1OC(c2ccc(O)c(Cl)c2)(c2ccc(O)c(Cl)c2)c2cccc3cccc1c23	9.37 (≈ 4.1 µg/mL)
Cc1ccc(C(C)C)c(O)c1C1(O)OC(=O)c2cccc3cccc1c23 (configuration not stated)	> 89
O=C1OC(c2ccc(O)cc2)(c2ccc(O)cc2)c2ccccc21 [PHENOLPHTHALEIN]	> 58
O=C1OC(c2ccc(O)cc2)(c2ccc(O)cc2)c2ccc([N+](=O)[O-])c3cccc1c23	> 41
O=C1OC(c2ccc(O)c(Cl)c2)(c2ccc(O)c(Cl)c2)c2cc3ccccc3cc21	> 200
O=C1OC(c2ccc(O)c(F)c2)(c2ccc(O)c(F)c2)c2cccc3cccc1c23	> 200
O=C1OC(c2ccc(O)c(Cl)c2)(c2ccc(O)c(Cl)c2)c2ccc(Cl)c3cccc1c23.O=C1OC(c2ccc(O)c(Cl)c2)(c2ccc(O)c(Cl)c2)c2cccc3c(Cl)ccc1c23	9.37

Results, then the compound that gave them:

MIC [µM]	SMILES
> 41	O=C1OC(c2ccc(O)cc2)(c2ccc(O)cc2)c2cccc3cccc1c23
> 69	O=C1OC(c2ccc(O)cc2)(c2ccc(O)cc2)c2ccc(Cl)c3cccc1c23.O=C1OC(c2ccc(O)cc2)(c2ccc(O)cc2)c2cccc3c(Cl)ccc1c23
> 200	O=C1OC(c2ccc(O)c(Cl)c2)(c2ccc(O)c(Cl)c2)c2ccc(Br)c3cccc1c23.O=C1OC(c2ccc(O)c(Cl)c2)(c2ccc(O)c(Cl)c2)c2cccc3c(Br)ccc1c23

Test system: Staphylococcus aureus
Assay: In vitro evaluation for minimum germicidal effect on Staphylococcus aureus was determined
Format: functional
Details: not given

SMILES	MGC [µM]
O=C1OC(c2ccc(O)c(Cl)c2)(c2ccc(O)c(Cl)c2)c2cccc3cccc1c23	14
O=C1OC(c2ccc(O)cc2)(c2ccc(O)cc2)c2ccc([N+](=O)[O-])c3cccc1c23	30
O=C1OC(c2ccc(O)c(Cl)c2)(c2ccc(O)c(Cl)c2)c2cc3ccccc3cc21	6.2
O=C1OC(c2ccc(O)c(F)c2)(c2ccc(O)c(F)c2)c2cccc3cccc1c23	50
O=C1OC(c2ccc(O)cc2)(c2ccc(O)cc2)c2ccc(Cl)c3cccc1c23.O=C1OC(c2ccc(O)cc2)(c2ccc(O)cc2)c2cccc3c(Cl)ccc1c23	16
O=C1OC(c2ccc(O)c(Cl)c2)(c2ccc(O)c(Cl)c2)c2ccc(Br)c3cccc1c23.O=C1OC(c2ccc(O)c(Cl)c2)(c2ccc(O)c(Cl)c2)c2cccc3c(Br)ccc1c23	12.5
O=C1OC(c2ccc(O)cc2)(c2ccc(O)cc2)c2cccc3cccc1c23	41
O=C1OC(c2ccc(O)c(Cl)c2)(c2ccc(O)c(Cl)c2)c2ccc(Cl)c3cccc1c23.O=C1OC(c2ccc(O)c(Cl)c2)(c2ccc(O)c(Cl)c2)c2cccc3c(Cl)ccc1c23	3

Test system: not listed separately
Assay: Ratio of cytotoxic concentration to that of minimum inhibitory concentration against Streptococcus (CC50/MIC50).
Format: functional
Details: not given

SMILES	SI
O=C1OC(c2ccc(O)c(Cl)c2)(c2ccc(O)c(Cl)c2)c2cc3ccccc3cc21	39.6
O=C1OC(c2ccc(O)c(Cl)c2)(c2ccc(O)c(Cl)c2)c2ccc(Br)c3cccc1c23.O=C1OC(c2ccc(O)c(Cl)c2)(c2ccc(O)c(Cl)c2)c2cccc3c(Br)ccc1c23	49.6

Molecular target: Thymidylate synthase (Homo sapiens) (UniProt P04818)
Sequence (P04818 2-313 limits assumed): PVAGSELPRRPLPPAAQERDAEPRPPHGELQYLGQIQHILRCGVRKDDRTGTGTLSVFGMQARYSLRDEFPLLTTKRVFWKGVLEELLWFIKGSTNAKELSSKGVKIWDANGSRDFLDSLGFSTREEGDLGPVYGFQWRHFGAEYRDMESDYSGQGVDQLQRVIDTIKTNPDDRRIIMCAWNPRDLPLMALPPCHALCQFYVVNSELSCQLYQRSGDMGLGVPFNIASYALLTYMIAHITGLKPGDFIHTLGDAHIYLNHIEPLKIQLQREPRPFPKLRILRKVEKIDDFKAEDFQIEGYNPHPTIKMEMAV
Details: not given

SMILES	IF
O=C1OC(c2ccc(O)c(Cl)c2)(c2ccc(O)c(Cl)c2)c2cccc3cccc1c23	0.814
Cc1ccc(C(C)C)c(O)c1C1(O)OC(=O)c2cccc3cccc1c23 (configuration not stated)	1
O=C1OC(c2ccc(O)cc2)(c2ccc(O)cc2)c2ccccc21 [PHENOLPHTHALEIN]	0.182
O=C1OC(c2ccc(O)cc2)(c2ccc(O)cc2)c2ccc([N+](=O)[O-])c3cccc1c23	0.424
O=C1OC(c2ccc(O)c(Cl)c2)(c2ccc(O)c(Cl)c2)c2cc3ccccc3cc21	0.103
O=C1OC(c2ccc(O)c(F)c2)(c2ccc(O)c(F)c2)c2cccc3cccc1c23	1
O=C1OC(c2ccc(O)c(Cl)c2)(c2ccc(O)c(Cl)c2)c2ccc(Cl)c3cccc1c23.O=C1OC(c2ccc(O)c(Cl)c2)(c2ccc(O)c(Cl)c2)c2cccc3c(Cl)ccc1c23	1

Continued, values first:

IF	SMILES
0.272	O=C1OC(c2ccc(O)cc2)(c2ccc(O)cc2)c2cccc3cccc1c23
0.438	O=C1OC(c2ccc(O)cc2)(c2ccc(O)cc2)c2ccc(Cl)c3cccc1c23.O=C1OC(c2ccc(O)cc2)(c2ccc(O)cc2)c2cccc3c(Cl)ccc1c23
1	O=C1OC(c2ccc(O)c(Cl)c2)(c2ccc(O)c(Cl)c2)c2ccc(Br)c3cccc1c23.O=C1OC(c2ccc(O)c(Cl)c2)(c2ccc(O)c(Cl)c2)c2cccc3c(Br)ccc1c23
